Screening results (PubChem BioAssay)
S1P4 ag = human S1P4 receptor agonism | S1P4-expressing cell line, agonist reporter assay | activation, % at 4.98 µM | hit rate 0.35% among 220,000 | AID 1509; in the data active means activation above about 11%;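 further: 0% = DMSO vehicle and 100% = reference agonist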
Rad51 HR inh = blocks human Rad51 in homologous recombination. Q06609. hRad51 DNA strand exchange, fluorescence dequenching. hit rate 0.085% among 200,000. inhibition, % at 10 µM. AID 1385;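 active means inhibition above 40% at the single screening dose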;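 further: 0% = DMSO control wells and 100% = blanks with heterologous ssDNA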
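material = hRad51 filaments on single-stranded DNA | reagent = Donor/quencher-labelled 47-bp dsDNA substrate | compound = 10 µM final, single point | schedule = strand-exchange reaction 15 min at room temperature | measured by = fluorescein emission 520 nm, excitation 485 nm | read-out basis = % inhibition versus plate control and blank means | benchmarks = plate controls and plate blanks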
HMGR II inh = blocks class II HMG-CoA reductase of Enterococcus faecalis. inhibition, % at 10 µM. purified E. faecalis HMGR, NADPH absorbance 340 nm kinetic. hit rate 0.41% among 190,000. AID 1066;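 active means inhibition above a set limit, the median over all tested compounds plus 3 SD, cut at about 9.5% in these data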;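 further: enzyme runs in reverse so mevalonate oxidation gives rising NADPH absorbance; 0% = complete reaction with DMSO and 100% = background rate lacking mevalonate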
Biofilm kill mix = mixtures killing C. albicans biofilm | C. albicans biofilm persisters + clotrimazole, fluorescence viability; primary screen in compound mixtures of four per well | inhibition, % at 7.6 µM | hit rate 0.02% among 120,000;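 active means inhibition above 30.3% in the primary screen of four-compound pools, then above 30% when the compound was retested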;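 further: compounds exposed to preformed 24 h biofilms for 48 h; 0% = untreated biofilm control and 100% = clotrimazole plus chlorhexidine kill blank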
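Test system: C. albicans biofilms. Buffer or medium: RPMI/MOPS medium, pH 7.0. Timing: 48 h compound exposure at 37 °C. Technique: Alamar Blue fluorescence. Evaluation: percent inhibition of biofilm viability.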
S1P3 antagonist = blocks the human S1P3 receptor | Q99500 | CHO S1P3 NFAT-BLA reporter, FRET fluorescence, antagonist mode | inhibition, % at 4.98 µM | hit rate 0.27% among 170,000 | AID 485;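 active means inhibition above the plate cutoff, the mean inhibition of test wells on that plate plus 3 SD, cut at about 28% in these data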;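 further: cells challenged with S1P at its EC80 of 0.8 µM; blue over green emission ratio from cleaved BLA substrate after 4 h stimulation; 0% = S1P-stimulated wells and 100% = unstimulated DMSO-only wells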
S1P4 antagonist = antagonists of human S1P4 receptor. O95977. S1P4-expressing cells, antagonist mode, reporter read-out. inhibition, % at 4.98 µM. hit rate 0.26% among 220,000; in the data active means inhibition above about 29%;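 further: 0% = wells stimulated with agonist and 100% = vehicle wells without agonist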
S1P4 antag conf = human S1P4 antagonism, confirmation; shares compounds with S1P4 antagonist; S1P4-expressing cell line, antagonist mode, reporter read-out; inhibition, % at 4.98 µM; hit rate 71% among 520; AID 1524; in the data active means inhibition above about 30%
S1P1 antagonist = counter-screen for S1P4 antagonists: antagonists of human S1P1; AID 1564; cell-based S1P1 antagonist counterscreen, inhibition; hit rate 37% among 520; shares compounds with S1P4 antagonist; inhibition, % at 4.98 µM; in the data active means inhibition above about 40%;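 further: receptor stimulated with S1P near its EC80; 0% = agonist stimulated wells and 100% = vehicle only wells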
Target sequence (P21453 whole entry, looked up): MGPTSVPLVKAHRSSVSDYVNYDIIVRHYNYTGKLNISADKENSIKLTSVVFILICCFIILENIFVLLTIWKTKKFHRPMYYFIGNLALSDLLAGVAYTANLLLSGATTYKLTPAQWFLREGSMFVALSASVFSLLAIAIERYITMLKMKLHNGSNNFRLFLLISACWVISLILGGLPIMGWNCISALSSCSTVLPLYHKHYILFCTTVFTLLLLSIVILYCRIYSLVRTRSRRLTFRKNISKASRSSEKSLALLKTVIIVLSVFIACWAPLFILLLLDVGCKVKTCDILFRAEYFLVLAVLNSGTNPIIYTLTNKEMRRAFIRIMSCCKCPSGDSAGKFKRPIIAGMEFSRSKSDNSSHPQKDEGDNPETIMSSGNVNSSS
An asterisk follows results filed as active; . = no result given. Compounds with a hit are over-represented: about 1.2% of the library has one in this group of screens.

SMILES	S1P4 ag	Rad51 HR inh	HMGR II inh	Biofilm kill mix	S1P3 antagonist	S1P4 antagonist	S1P4 antag conf	S1P1 antagonist
CC(C)c1ccc(CNc2c([N+](=O)[O-])c(=O)oc3ccccc23)cc1	0	-4	-9	3	-29	32*	-3	-9
CN(C)c1cccc2cccc(N(C)C)c12	1	22	.	16	-3	-5	.	.
CCOC(=O)c1nnn(-c2nonc2N)c1-c1cccs1	-1	4	2	.	32	1	.	.
CC(Cc1ccccc1)C(=O)N1CCN(C)CC1 (stereo not drawn)	0	3	0	13	-12	7	.	.
CCCc1cc(C(=O)Nc2cc(OC)c(Cl)cc2OC)no1	3	.	0	.	-19	-10	.	.
Cc1ccc2nc(NC(=O)c3ccc(Cl)s3)sc2c1	-1	-4	3	.	-14	-39	.	.
O=c1cc(O)c2c(=O)n(Cc3ccccc3)c3ccccc3c2o1	3	-25	-6	-4	4	89*	-7	15
COc1cc(NC(=O)c2cc(CC(C)C)on2)c(OC)cc1Cl	1	-2	-6	.	-6	33*	23	12
N=C1SCC(=O)N1c1ncc(Cc2ccccc2Cl)s1	1	1	-3	11	-4	48*	94*	98*
COc1ccc(Nc2nc(Nc3ccc(OC)cc3)nc(SC3=NCCS3)n2)cc1	-2	0	-6	.	.	29*	47*	21
Cc1ccc(C(=O)N/C(=C\c2ccc(-c3ccc(Cl)cc3)o2)C(=O)NCCCN(C)C)cc1	-1	9	-1	-13	-2	36*	2	-5
CC1CCN(CCc2nc3cc(NC(=O)Nc4ccccc4)ccc3n2C)CC1	-3	-7	-5	.	-7	32*	4	4
COc1ccc(N(C(=O)CCl)C(C(=O)NCCc2ccccc2)c2cccs2)cc1 (stereo not drawn)	0	-8	-4	7	-8	30*	99*	16
OC(COc1ccc(CNCCc2ccc(C(F)(F)F)cc2)cc1)CN1CCCCC1 (stereo not drawn)	-2	-4	-4	22	-26	30*	41*	28
COc1ccccc1/C=N/NC(=O)C(NC(=O)c1ccccc1)=C(C)C	0	0	0	.	.	-6	.	.
COC(=O)/C(=C\Nc1ccc(Cl)cc1Cl)NC(=O)c1ccc(Cl)cc1Cl	-4	.	3	.	.	9	.	.
CCN(CC)c1ccc2c(Cl)c(Br)c(=O)oc2c1	1	-71	-2	.	28	53*	104*	74*
O=C(N/C(=C\c1ccc(Br)cc1)C(=O)N1CCCC1)c1cccs1	-1	16	-4	10	-22	6	.	.
CCOC(=O)C1=C(C)NC(=O)NC1c1ccc(-c2ccccc2F)o1 (stereo not drawn)	1	1	-2	15	-19	-12	.	.
CC(=O)n1cc(N(C(=O)CCl)c2ccc(C)cc2)c2ccccc21	1	10	.	21	-13	29*	106*	45*
CCOc1cc(CNCCc2ccc(S(N)(=O)=O)cc2)ccc1OCc1ccc(Cl)cc1	-6	-7	-9	.	.	37*	40*	28
COc1cc(NC(=O)Cn2ncc(Cl)c(Cl)c2=O)c(C)cc1[N+](=O)[O-]	10	.	-4	-2	-15	93*	119*	40*
Cc1ccc(NC(=O)CN(C)C2CCCCC2)cc1Br	0	2	-7	14	16	32*	19	39
O=C(O)CCn1c(=O)[nH]c2ccccc2c1=O	-2	-3	0	.	-29	36*	0	-12
Cc1ccc(-c2csc(NC(=O)C3CCN(S(=O)(=O)c4cccs4)CC3)n2)cc1	-1	-64	-4	-6	2	59*	5	14
SMILES	S1P4 ag	Rad51 HR inh	HMGR II inh	Biofilm kill mix	S1P3 antagonist	S1P4 antagonist	S1P4 antag conf	S1P1 antagonist
CCNc1nc(NC(C)(C)C)nc(N2CCCCC2)n1	-1	-15	-4	1	-13	44*	92*	21
CN(C(=O)COC(=O)c1nc(Cl)c(Cl)c(Cl)c1Cl)C1CCS(=O)(=O)C1 (stereo not drawn)	1	22	-11	-1	2	40*	74*	9
CCOC(=O)C1(Cc2ccccc2)CCN(Cc2cn(CC(=O)OC)c3ccccc23)CC1	1	-12	-6	1	0	30*	5	16
COc1ccc(N=C2C(=Nc3ccc(OC)cc3)N(c3ccc(OC)cc3)C(=S)N2C)cc1	-2	3	-1	.	.	35*	38*	30
COc1ccc(/C=N\NC(=O)CNC(=O)C(c2ccccc2)c2ccccc2)cc1[N+](=O)[O-]	-1	-3	-4	8	0	-7	.	.
CCCCC(=O)N/N=C/c1ccc(-c2ccc([N+](=O)[O-])cc2)o1	2	-18	-8	2	18	0	.	.
COc1ccc2[nH]c(C)c(CN3CCCCC3)c(=O)c2c1	.	3	.	.	-32	.	.	.
CCS(=O)(=O)N1CCC(C(=O)NCCCN2CCCC2)CC1	-1	-4	-7	.	13	32*	12	15
CCC(c1nnnn1CCc1ccccc1)N1CCN(C(=O)c2ccco2)CC1 (stereo not drawn)	-2	5	-6	.	-20	33*	7	18
COc1cccc(-n2nnnc2S(C)(=O)=O)c1	0	8	1	.	.	42*	110*	17
O=C(/C=C/c1c(F)cccc1Cl)c1ccc(O)cc1	-1	.	.	29	1	42*	62*	17
CCOC(=O)/C(C#N)=C/c1cn(CCC(=O)O)nc1-c1cccc(Cl)c1	-2	4	-3	29	3	9	.	.
CCCCn1c(SCC(N)=O)nc2ccc(N3CCOCC3)cc2c1=O	-3	5	1	.	.	1	.	.
Cc1csc(NC(=O)COc2ccc3c(C)cc(=O)oc3c2)n1	-1	0	0	.	.	-16	.	.
COC(=O)c1c(N2C(=O)[C@H]3[C@@H](C2=O)[C@]2(C(=O)Nc4c(C)cc(C)cc42)N2CCC[C@@H]32)sc(C)c1C	0	-9	1	15	16	17	.	.
Cc1ccc(S(=O)(=O)Oc2ccc(/C=C(/NC(=O)c3ccccc3)C(=O)NCCCC(=O)O)cc2)cc1	-1	4	1	9	-16	7	.	.
CCC(NC(=O)Nc1nnc(C(F)(F)F)s1)(C(F)(F)F)C(F)(F)F	0	-5	-6	.	.	38*	51*	7
CCN(CC)C(=O)CN(C#N)c1nc(Cl)nc(N(C)C)n1	-2	1	2	30	-16	42*	50*	39
COc1ccc(/C=C2\Cc3ccccc3C2=O)cc1OC	0	.	.	17	-10	6	.	.
Cc1ccc(-c2csc(C3=C(O)CN(NC(=O)c4ccco4)C3=N)n2)cc1	-1	-10	.	16	7	17	.	.
N#C/C(=C\c1cccc(O)c1)c1nc2ccccc2o1	1	.	.	34	11	32*	1	7
O=C(Nc1cccc(NC(=O)c2cccs2)c1)c1ccc([N+](=O)[O-])o1	-2	14	.	19	12	56*	66*	62*
